UCH37 inh: human UCH37 deubiquitinating enzyme inhibition | Q9Y5K5 | purified proteasome/UCH37, Ub-AMC cleavage fluorescence | inhibition, % (concentration not given with the values) | 0.33% of 330,000 active;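 active = mean inhibition over replicate wells above about 20%, limit read from the data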
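System: Proteasome-associated human UCH37 deubiquitinase; Input: 0.15 nM proteasome in added enzyme buffer; Also added: Ub-AMC substrate from 1 µM stock; Incubation: 30 min compound-proteasome preincubation then 25 min substrate reaction, room temperature; Detection: fluorescence, ex 355 nm, em 460 nm; Read-out: % inhibition of Ub-AMC cleavage fluorescence; Benchmarks: no-proteasome and no-compound wells.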
PAFAH1B2 FP inh: blocks human PAF acetylhydrolase 1b catalytic subunit 2; P68402; recombinant PAFAH1B2, FP-rhodamine activity probe, fluorescence polarization; inhibition, % at 3.39 µM; 1.2% of 340,000 active; AID 492953;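 active = inhibition above the mean of all tested compounds plus 3 SD, cut at about 24% in these data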
Target sequence (P68402 whole entry, looked up): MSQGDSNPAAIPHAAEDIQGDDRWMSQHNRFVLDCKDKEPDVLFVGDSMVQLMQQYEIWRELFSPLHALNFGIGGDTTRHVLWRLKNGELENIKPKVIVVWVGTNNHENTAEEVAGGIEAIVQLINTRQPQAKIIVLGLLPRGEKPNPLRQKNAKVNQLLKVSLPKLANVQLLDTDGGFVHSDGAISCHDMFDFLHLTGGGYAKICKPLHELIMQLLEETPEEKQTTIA
pPAFAH inh: pPAFAH (human) enzyme inhibition; Q13093; recombinant pPAFAH, FP-rhodamine probe fluorescence polarization; inhibition, % at 3.39 µM; 1.5% of 330,000 active; AID 463082;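 active = inhibition above the mean inhibition across the screen plus 3 SD, cut at about 25% in these data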;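 also: inhibitors block binding of the rhodamine activity-based probe so polarization drops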
PAFAH1B3 inh: PAFAH1B3 (human) inhibition; 0.28% of 340,000 active; Q15102; recombinant PAFAH1B3, FP-rhodamine probe, fluorescence polarization; AID 492972; inhibition, % at 3.39 µM;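 active = inhibition above the screen-wide average of all tested compounds plus 3 SD, cut at about 25% in these data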
Target sequence (Q15102 whole entry, looked up): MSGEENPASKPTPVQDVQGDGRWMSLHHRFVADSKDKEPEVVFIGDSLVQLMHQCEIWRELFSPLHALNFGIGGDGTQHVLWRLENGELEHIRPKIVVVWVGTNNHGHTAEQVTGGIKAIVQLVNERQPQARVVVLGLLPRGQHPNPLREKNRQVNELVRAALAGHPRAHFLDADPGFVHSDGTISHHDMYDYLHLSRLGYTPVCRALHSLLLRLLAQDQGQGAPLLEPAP
PAFAH2 inh: PAFAH2 (human) inhibition. AID 492956. inhibition, % at 3.39 µM. Q99487. recombinant PAFAH2, FP-rhodamine activity probe, fluorescence polarization. 0.99% of 340,000 active;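 active = inhibition above the mean over all tested compounds plus 3 SD, cut at about 30% in these data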;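 also: inhibitors block probe labeling of enzyme so polarization drops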
NR3A LBD binder: modulates the human NR3A ligand-binding domain; NR3A LBD differential scanning fluorimetry, Tm shift; 0% = protein alone, 100% = glycine-bound protein; Tm shift relative to glycine control, % at 25 µM; 2.5% of 340,000 active;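 active = melting temperature shift of at least 10% of the positive control shift, at one fixed dose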
PAFAH2 confirm: PAFAH2 (human) inhibition, confirmed; AID 493030; 65% of 2,300 active; inhibition, % at 3.39 µM; shares compounds with PAFAH2 inh; recombinant PAFAH2, FP-rhodamine activity probe, fluorescence polarization;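 active = mean inhibition over three repeats above a set limit taken from the earlier primary screen, cut at about 30% in these data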;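 also: inhibitor blocks binding of rhodamine activity probe so polarization falls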
Of the large screens only hits and unclear results are named; the others gave an inactive call (follow-up assays come after a bar, where shown). Shown are actives, neighbours in structure and some others; about 4.8% of the full set was active somewhere.

Cc1ccc(NC(=O)COC(=O)c2ccc(Cl)nc2)cc1S(=O)(=O)N1CCCCC1	PAFAH2 inh 36 | PAFAH2 confirm 38
O=C(COC(=O)c1ccc2ncsc2c1)Nc1ncc(Cl)cc1Cl	PAFAH2 inh 31 (no result: UCH37 inh) | PAFAH2 confirm inactive
CCN1CCN(Cc2c(O)ccc3c2O/C(=C\c2ccc(C)cc2)C3=O)CC1	PAFAH2 inh 33 | PAFAH2 confirm inactive
CCN1C(=O)[C@H]2[C@H]3[C@H](O)[C@H](O)CC(=NO[C@H](C)c4cn([C@H](CO)Cc5ccccc5)nn4)[C@@H]3CC[C@H]2C1=O	none (no result: PAFAH1B2 FP inh, pPAFAH inh, PAFAH1B3 inh, PAFAH2 inh, NR3A LBD binder)
COc1ccc(S(=O)(=O)Nc2ccc3c(c2)C(=O)N([C@H](C)CO)C[C@H](C)[C@@H](CN(C)S(=O)(=O)c2ccc(OC)cc2)O3)cc1	none (no result: UCH37 inh, pPAFAH inh)
Cc1cc(C)n(Cc2ccc(C(=O)O)cc2)n1	none
O=C(COC(=O)/C=C/c1cccs1)Nc1ccccc1Cl	PAFAH2 inh 58 | PAFAH2 confirm 36
COc1cc2c(cc1OC)-c1cc(NCc3ccccn3)nc(=O)n1CC2	PAFAH2 inh 31 | PAFAH2 confirm inactive
COC(=O)c1c(-c2c(Cl)cccc2Cl)noc1NC(=O)NN1CCCCC1	PAFAH2 inh 75 | PAFAH2 confirm 68
CN(C)S(=O)(=O)c1cccc(NC(=S)NN=CC(=O)c2ccccc2)c1	none (no result: PAFAH1B2 FP inh, pPAFAH inh, PAFAH1B3 inh, PAFAH2 inh, NR3A LBD binder)
Cc1cccc(C(=O)OCC(=O)NC23CC4CC(CC(C4)C2)C3)c1O	PAFAH2 inh 59 | PAFAH2 confirm 46
CCN1CCN(Cc2c(O)ccc3c2O/C(=C\C=C\c2ccccc2)C3=O)CC1	PAFAH2 inh 36 | PAFAH2 confirm 32
O=C(COC(=O)c1ccc2ncsc2c1)Nc1cc(Cl)ccc1F	PAFAH2 inh 66 (no result: pPAFAH inh) | PAFAH2 confirm 60
Cc1ccc(N=C2NC(=O)S/C2=C\c2ccco2)cc1	none
COc1ccc(CC(=O)NN=C(C)CC(=O)Nc2ccc(N(C)C)cc2)cc1OC	none (no result: PAFAH1B2 FP inh, pPAFAH inh, PAFAH1B3 inh, PAFAH2 inh, NR3A LBD binder)
O=C(Cc1ccc(-c2ccccc2)cc1)Nc1ncccc1O	PAFAH2 inh 32 | PAFAH2 confirm inactive
Cc1cc(NC(=O)c2cccnc2)ccc1NC(=O)c1cc2ccccc2o1	none
CC(=O)c1ccc(NC(=O)COC(=O)/C=C/c2cccs2)cc1	PAFAH2 inh 57 | PAFAH2 confirm 46
COc1ccc2oc(=O)c(C(C)=NNc3nc(-c4cc(C)ccc4C)cs3)cc2c1	none (no result: PAFAH1B2 FP inh, pPAFAH inh, PAFAH1B3 inh, PAFAH2 inh, NR3A LBD binder)
O=C(COc1ccc([N+](=O)[O-])cc1Cl)N1CCOCC1	none
CCc1ccc(/C=N/NC(=O)c2cc(-c3cccc([N+](=O)[O-])c3)n[nH]2)cc1	none (no result: UCH37 inh)
COc1ccc(C(=O)NN=Cc2ccc(N3CCOCC3)o2)cc1OC	none (no result: PAFAH1B2 FP inh, pPAFAH inh, PAFAH1B3 inh, PAFAH2 inh, NR3A LBD binder)
COc1ccc(C(=O)OCC2CC(c3ccccc3)=NO2)cc1OC (centres undefined)	PAFAH2 inh 68 | PAFAH2 confirm 60
CCCOc1ccc2ccccc2c1/C=C1\SC(=O)NC1=O	none
CCc1ccc(/C=C2\Oc3c(ccc(O)c3CN3CCN(C)CC3)C2=O)cc1	PAFAH2 inh 58 | PAFAH2 confirm 53
O=C(C1CCCN(Cc2ccccc2)C1)N1CCCCC1 (centres undefined)	none
CC(=O)c1ccccc1NC(=O)COC(=O)/C=C/c1cccs1	PAFAH2 inh 53 | PAFAH2 confirm 39
COc1ccc(C(C)=NNc2ccccc2Cl)c(O)c1	none (no result: PAFAH1B2 FP inh, pPAFAH inh, PAFAH1B3 inh, PAFAH2 inh, NR3A LBD binder)
CCOC(=O)c1ccc(NS(=O)(=O)c2ccc(-c3coc(C)n3)cc2)cc1	none
COc1ccc(C(C)=NN2C(=O)c3ccccc3NC2c2ccc(O)c(OC)c2)cc1 (centres undefined)	none (no result: PAFAH1B2 FP inh, pPAFAH inh, PAFAH1B3 inh, PAFAH2 inh, NR3A LBD binder)
O=C(COC(=O)c1ccccc1O)NC12CC3CC(CC(C3)C1)C2	PAFAH2 inh 68 | PAFAH2 confirm 63
COc1ccc(C(=O)OCC(=O)NC23CC4CC(CC(C4)C2)C3)c(OC)c1OC	PAFAH2 inh 86 | PAFAH2 confirm 86
O=C(COC(=O)/C=C/c1cccs1)Nc1ccc2ccccc2c1	PAFAH2 inh 56 | PAFAH2 confirm 51
Cc1c(Cl)cnc(NC(=O)COC(=O)c2ccc3ncsc3c2)c1Cl	PAFAH2 inh 47 | PAFAH2 confirm 36
CC(=NO)C(=O)NCCCn1ccnc1	none (no result: PAFAH1B2 FP inh, pPAFAH inh, PAFAH1B3 inh, PAFAH2 inh, NR3A LBD binder)
CC(=O)c1ccccc1NC(=O)COC(=O)/C=C/c1ccc(C)o1	PAFAH2 inh 31 | PAFAH2 confirm inactive
Cn1c(=O)c2c(ncn2CC(=O)Nc2cc(S(=O)(=O)N3CCCCC3)ccc2O)n(C)c1=O	PAFAH2 inh 32 | PAFAH2 confirm inactive

Source: PubChem
